Laboratory results as given in ChEMBL document CHEMBL4184148 (Bioorg Med Chem Lett, 2017).

Columns and labels:
[1] = Half life in mouse hepatic microsomes at 1 mg/ml; format: ADME, Liver, microsome
[2] = target: Activin receptor type-2B (Homo sapiens) (UniProt Q13705); test: Binding affinity to wild-type human ACVR2B (H169 to D504 residues) expressed in Escherichia coli BL21 at 1 uM by Kinomescan method relative to control
[3] = target: Ankyrin repeat and protein kinase domain-containing protein 1 (Homo sapiens) (UniProt Q8NFD2); test: Binding affinity to wild-type human partial length ANKK1 (M1 to A305 residues) expressed in HEK293 cells at 1 uM by Kinomescan method relative to control; format: cell-based
Outline: (§1)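 Kinome-wide competition binding panel run by an outside provider, with each compound tested at a single concentration. Activity is read against the kinase panel.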

[4] = target: Mitogen-activated protein kinase kinase kinase 6 (Homo sapiens) (UniProt O95382); test: Binding affinity to wild-type human partial length ASK2 (M278 to R972 residues) expressed in HEK293 cells at 1 uM by Kinomescan method relative to control; format: cell-based; outline: as §1
[5] = target: Bone morphogenetic protein receptor type-1B (Homo sapiens) (UniProt O00238); test: Binding affinity to wild-type human partial length BMPR1B (D178 to L502 residues) expressed in HEK293 cells at 1 uM by Kinomescan method relative to control; format: cell-based
[6] = target: Serine/threonine-protein kinase BRSK2 (Homo sapiens) (UniProt Q8IWQ3); test: Binding affinity to wild-type human full length BRSK2 (M1 to L674 residues) expressed in Escherichia coli BL21 at 1 uM by Kinomescan method relative to control
[7] = target: Cyclin-dependent kinase-like 2 (Homo sapiens) (UniProt Q92772); test: Binding affinity to wild-type human partial length CDKL2 (M1 to D327 residues) expressed in Escherichia coli BL21 at 1 uM by Kinomescan method relative to control
[8] = target: Casein kinase I isoform delta (Homo sapiens) (UniProt P48730); test: Binding affinity to wild-type human full length CSNK1D (M1 to K409 residues) expressed in Escherichia coli BL21 at 1 uM by Kinomescan method relative to control
Outline: (§2)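 Run as one kinome-wide competition binding panel with each compound at a single fixed concentration. Results were plotted as a kinome-wide selectivity map.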

[9] = target: Serine/threonine-protein kinase DCLK3 (Homo sapiens) (UniProt Q9C098); test: Binding affinity to wild-type human partial length DCAMKL3 (E140 to V628 residues) expressed in Escherichia coli BL21 at 1 uM by Kinomescan method relative to control
[10] = target: Myotonin-protein kinase (Homo sapiens) (UniProt Q09013); test: Binding affinity to wild-type human partial length DMPK (V47 to V415 residues) expressed in Escherichia coli BL21 at 1 uM by Kinomescan method relative to control
[11] = target: Fibroblast growth factor receptor 2 (Homo sapiens) (UniProt P21802); test: Binding affinity to wild-type human partial length FGFR2 (D457 to E769 residues) expressed in Escherichia coli BL21 at 1 uM by Kinomescan method relative to control
[12] = target: Serine/threonine-protein kinase haspin (Homo sapiens) (UniProt Q8TF76); test: Binding affinity to wild-type human partial length HASPIN (I452 to K798 residues) expressed in HEK293 cells at 1 uM by Kinomescan method relative to control; format: cell-based
[13] = target: Serine/threonine-protein kinase 10 (Homo sapiens) (UniProt O94804); test: Binding affinity to wild-type human partial length LOK (E16 to V314 residues) expressed in Escherichia coli BL21 at 1 uM by Kinomescan method relative to control
[14] = target: Dual specificity mitogen-activated protein kinase kinase 1 (Homo sapiens) (UniProt Q02750); test: Binding affinity to wild-type human full length MEK1 (M1 to V393 residues) expressed in HEK293 cells at 1 uM by Kinomescan method relative to control; format: cell-based; outline: as §2
[15] = target: Myosin light chain kinase (Homo sapiens) (UniProt Q32MK0); test: Binding affinity to wild-type human partial length MLCK (D488 to K800 residues) expressed in Escherichia coli BL21 at 1 uM by Kinomescan method relative to control
[16] = target: Macrophage-stimulating protein receptor (Homo sapiens) (UniProt Q04912); test: Binding affinity to wild-type human partial length MST1R (I1057 to L1363 residues) expressed in Escherichia coli BL21 at 1 uM by Kinomescan method relative to control
[17] = target: Phosphatidylinositol 3-kinase C2 domain-containing subunit gamma (Homo sapiens) (UniProt O75747); test: Binding affinity to wild-type human partial length PIK3C2G (M1 to I1446 residues) expressed in HEK293 cells at 1 uM by Kinomescan method relative to control; format: cell-based
[18] = target: Phosphatidylinositol 4,5-bisphosphate 3-kinase catalytic subunit alpha isoform (Homo sapiens) (UniProt P42336); test: Binding affinity to wild-type human partial length PIK3CA (R108 to N1068 residues) expressed in HEK293 cells at 1 uM by Kinomescan method relative to control; format: cell-based
[19] = test system: Phosphatidylinositol 4,5-bisphosphate 3-kinase catalytic subunit alpha isoform (Homo sapiens), P42336 [I800L]; test: Binding affinity to human partial length PIK3CA I800L mutant (R108 to N1068 residues) expressed in HEK293 cells at 1 uM by Kinomescan method relative to control; format: cell-based
[20] = target: Protein kinase C iota type (Homo sapiens) (UniProt P41743); test: Binding affinity to wild-type human partial length PRKCI (H215 to V587 residues) expressed in HEK293 cells at 1 uM by Kinomescan method relative to control; format: cell-based
[21] = target: Ribosomal protein S6 kinase alpha-2 (Homo sapiens) (UniProt Q15349); test: Binding affinity to wild-type human partial length N-terminal RSK2 kinase domain 1 (M1 to D394 residues) expressed in HEK293 cells at 1 uM by Kinomescan method relative to control; format: cell-based
[22] = target: STE20/SPS1-related proline-alanine-rich protein kinase (Homo sapiens) (UniProt Q9UEW8); test: Binding affinity to wild-type human partial length STK39 (P43 to I357 residues) expressed in HEK293 cells at 1 uM by Kinomescan method relative to control; format: cell-based
[23] = target: Tyrosine-protein kinase Tec (Homo sapiens) (UniProt P42680); test: Binding affinity to wild-type human partial length TEC (L341 to D620 residues) expressed in Escherichia coli BL21 at 1 uM by Kinomescan method relative to control
[24] = target: Transient receptor potential cation channel subfamily M member 6 (Homo sapiens) (UniProt Q9BX84); test: Binding affinity to wild-type human partial length TRPM6 (Q1723 to I1998 residues) expressed in HEK293 cells at 1 uM by Kinomescan method relative to control; format: cell-based
[25] = target: Dual specificity protein kinase TTK (Homo sapiens) (UniProt P33981); test: Binding affinity to wild-type human partial length TTK (N505 to V798 residues) expressed in Escherichia coli BL21 at 1 uM by Kinomescan method relative to control
[26] = target: Non-receptor tyrosine-protein kinase TYK2 (Homo sapiens) (UniProt P29597); test: Binding affinity to wild-type human partial length TYK2 JH2 pseudokinase domain (G556 to D888 residues) expressed in HEK293 cells at 1 uM by Kinomescan method relative to control; format: cell-based

Phosphatidylinositol 4,5-bisphosphate 3-kinase catalytic subunit alpha isoform (Homo sapiens), sequence (P42336 whole entry, the tested form may be a part, canonical isoform): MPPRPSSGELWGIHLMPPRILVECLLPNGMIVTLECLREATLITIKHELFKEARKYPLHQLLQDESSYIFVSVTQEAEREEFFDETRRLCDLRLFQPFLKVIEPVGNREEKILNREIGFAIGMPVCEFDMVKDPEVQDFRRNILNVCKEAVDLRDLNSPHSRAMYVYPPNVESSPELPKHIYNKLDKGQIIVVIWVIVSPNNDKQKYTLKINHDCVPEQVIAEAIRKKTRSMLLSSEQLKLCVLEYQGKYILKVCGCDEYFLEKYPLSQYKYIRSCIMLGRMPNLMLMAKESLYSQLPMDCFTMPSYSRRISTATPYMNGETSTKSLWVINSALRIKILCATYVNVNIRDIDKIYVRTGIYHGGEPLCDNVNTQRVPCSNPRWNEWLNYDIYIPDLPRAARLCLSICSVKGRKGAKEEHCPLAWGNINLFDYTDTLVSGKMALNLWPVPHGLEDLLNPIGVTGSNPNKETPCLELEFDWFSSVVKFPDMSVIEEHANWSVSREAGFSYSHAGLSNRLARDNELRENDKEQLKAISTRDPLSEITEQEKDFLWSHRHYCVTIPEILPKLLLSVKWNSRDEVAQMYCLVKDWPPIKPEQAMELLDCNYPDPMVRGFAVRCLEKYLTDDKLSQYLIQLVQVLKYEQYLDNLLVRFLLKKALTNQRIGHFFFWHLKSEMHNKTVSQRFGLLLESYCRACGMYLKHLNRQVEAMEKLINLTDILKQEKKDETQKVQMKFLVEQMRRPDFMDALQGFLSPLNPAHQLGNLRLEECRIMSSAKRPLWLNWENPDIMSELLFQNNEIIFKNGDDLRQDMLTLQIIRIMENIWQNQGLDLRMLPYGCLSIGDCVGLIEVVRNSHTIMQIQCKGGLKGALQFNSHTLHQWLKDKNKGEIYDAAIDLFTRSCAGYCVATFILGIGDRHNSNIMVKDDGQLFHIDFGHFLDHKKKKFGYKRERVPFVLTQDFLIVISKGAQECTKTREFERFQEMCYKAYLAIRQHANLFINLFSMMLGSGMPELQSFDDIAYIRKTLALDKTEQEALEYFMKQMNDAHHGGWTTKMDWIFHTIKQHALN
Fibroblast growth factor receptor 2 (Homo sapiens), sequence (P21802 22-821 limits assumed): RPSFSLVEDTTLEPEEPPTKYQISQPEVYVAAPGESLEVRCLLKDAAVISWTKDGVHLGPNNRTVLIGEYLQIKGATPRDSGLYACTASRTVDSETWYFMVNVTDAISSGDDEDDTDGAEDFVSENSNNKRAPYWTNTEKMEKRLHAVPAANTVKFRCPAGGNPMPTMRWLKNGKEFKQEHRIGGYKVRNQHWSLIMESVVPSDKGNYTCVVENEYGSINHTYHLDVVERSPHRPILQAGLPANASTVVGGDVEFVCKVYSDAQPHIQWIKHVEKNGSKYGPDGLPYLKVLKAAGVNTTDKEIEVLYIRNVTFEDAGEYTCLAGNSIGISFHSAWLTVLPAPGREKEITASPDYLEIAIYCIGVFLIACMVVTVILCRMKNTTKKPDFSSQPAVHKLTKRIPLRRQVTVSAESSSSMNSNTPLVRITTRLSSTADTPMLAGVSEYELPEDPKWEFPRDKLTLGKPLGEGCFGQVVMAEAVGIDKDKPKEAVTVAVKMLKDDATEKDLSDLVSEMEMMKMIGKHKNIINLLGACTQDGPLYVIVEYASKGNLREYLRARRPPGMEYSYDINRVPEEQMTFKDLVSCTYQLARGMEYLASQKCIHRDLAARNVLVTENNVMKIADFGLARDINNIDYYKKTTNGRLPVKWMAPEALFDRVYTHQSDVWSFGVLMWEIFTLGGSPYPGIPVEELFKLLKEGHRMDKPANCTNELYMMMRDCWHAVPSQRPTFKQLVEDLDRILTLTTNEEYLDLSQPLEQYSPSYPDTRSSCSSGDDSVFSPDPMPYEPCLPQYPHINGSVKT
Phosphatidylinositol 3-kinase C2 domain-containing subunit gamma (Homo sapiens), sequence (O75747 whole entry, the tested form may be a part, canonical isoform): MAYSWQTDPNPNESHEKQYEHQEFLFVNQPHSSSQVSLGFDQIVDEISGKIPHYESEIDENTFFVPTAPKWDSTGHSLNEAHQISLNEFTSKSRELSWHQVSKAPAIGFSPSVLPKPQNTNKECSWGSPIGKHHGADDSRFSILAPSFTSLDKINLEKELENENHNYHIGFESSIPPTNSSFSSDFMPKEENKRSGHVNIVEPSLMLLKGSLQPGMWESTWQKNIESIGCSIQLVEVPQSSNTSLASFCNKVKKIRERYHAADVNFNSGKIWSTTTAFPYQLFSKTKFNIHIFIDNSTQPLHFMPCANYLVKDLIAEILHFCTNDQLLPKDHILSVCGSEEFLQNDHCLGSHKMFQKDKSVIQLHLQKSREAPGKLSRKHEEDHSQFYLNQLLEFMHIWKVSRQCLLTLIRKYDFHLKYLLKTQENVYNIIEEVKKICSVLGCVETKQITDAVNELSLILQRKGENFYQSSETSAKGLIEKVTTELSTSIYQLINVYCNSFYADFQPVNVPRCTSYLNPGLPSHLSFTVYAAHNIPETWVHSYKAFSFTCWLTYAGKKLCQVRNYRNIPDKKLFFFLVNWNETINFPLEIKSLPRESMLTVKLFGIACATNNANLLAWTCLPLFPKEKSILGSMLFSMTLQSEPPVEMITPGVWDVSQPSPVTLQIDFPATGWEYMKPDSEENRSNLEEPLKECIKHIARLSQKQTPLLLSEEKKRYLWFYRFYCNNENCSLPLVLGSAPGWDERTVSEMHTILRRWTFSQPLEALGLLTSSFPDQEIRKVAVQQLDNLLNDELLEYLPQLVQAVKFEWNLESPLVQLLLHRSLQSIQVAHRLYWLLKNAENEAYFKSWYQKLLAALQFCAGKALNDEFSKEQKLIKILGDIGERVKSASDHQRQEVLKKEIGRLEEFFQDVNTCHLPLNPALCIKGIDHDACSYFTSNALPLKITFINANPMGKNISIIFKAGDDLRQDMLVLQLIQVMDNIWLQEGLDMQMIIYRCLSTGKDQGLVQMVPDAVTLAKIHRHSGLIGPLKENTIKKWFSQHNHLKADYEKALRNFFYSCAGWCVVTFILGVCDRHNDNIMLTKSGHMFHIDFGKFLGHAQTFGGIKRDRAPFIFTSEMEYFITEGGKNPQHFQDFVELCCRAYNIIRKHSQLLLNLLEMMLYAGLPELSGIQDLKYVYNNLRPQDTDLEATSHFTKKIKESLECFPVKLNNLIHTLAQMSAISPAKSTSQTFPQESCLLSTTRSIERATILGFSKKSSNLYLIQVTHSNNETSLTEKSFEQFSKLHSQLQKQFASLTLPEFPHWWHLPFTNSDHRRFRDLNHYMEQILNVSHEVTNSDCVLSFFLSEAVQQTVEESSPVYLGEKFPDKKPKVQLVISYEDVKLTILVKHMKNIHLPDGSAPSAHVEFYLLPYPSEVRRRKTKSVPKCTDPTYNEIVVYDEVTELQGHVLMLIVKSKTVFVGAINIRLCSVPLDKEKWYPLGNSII
Mitogen-activated protein kinase kinase kinase 6 (Homo sapiens), sequence (O95382 whole entry, the tested form may be a part): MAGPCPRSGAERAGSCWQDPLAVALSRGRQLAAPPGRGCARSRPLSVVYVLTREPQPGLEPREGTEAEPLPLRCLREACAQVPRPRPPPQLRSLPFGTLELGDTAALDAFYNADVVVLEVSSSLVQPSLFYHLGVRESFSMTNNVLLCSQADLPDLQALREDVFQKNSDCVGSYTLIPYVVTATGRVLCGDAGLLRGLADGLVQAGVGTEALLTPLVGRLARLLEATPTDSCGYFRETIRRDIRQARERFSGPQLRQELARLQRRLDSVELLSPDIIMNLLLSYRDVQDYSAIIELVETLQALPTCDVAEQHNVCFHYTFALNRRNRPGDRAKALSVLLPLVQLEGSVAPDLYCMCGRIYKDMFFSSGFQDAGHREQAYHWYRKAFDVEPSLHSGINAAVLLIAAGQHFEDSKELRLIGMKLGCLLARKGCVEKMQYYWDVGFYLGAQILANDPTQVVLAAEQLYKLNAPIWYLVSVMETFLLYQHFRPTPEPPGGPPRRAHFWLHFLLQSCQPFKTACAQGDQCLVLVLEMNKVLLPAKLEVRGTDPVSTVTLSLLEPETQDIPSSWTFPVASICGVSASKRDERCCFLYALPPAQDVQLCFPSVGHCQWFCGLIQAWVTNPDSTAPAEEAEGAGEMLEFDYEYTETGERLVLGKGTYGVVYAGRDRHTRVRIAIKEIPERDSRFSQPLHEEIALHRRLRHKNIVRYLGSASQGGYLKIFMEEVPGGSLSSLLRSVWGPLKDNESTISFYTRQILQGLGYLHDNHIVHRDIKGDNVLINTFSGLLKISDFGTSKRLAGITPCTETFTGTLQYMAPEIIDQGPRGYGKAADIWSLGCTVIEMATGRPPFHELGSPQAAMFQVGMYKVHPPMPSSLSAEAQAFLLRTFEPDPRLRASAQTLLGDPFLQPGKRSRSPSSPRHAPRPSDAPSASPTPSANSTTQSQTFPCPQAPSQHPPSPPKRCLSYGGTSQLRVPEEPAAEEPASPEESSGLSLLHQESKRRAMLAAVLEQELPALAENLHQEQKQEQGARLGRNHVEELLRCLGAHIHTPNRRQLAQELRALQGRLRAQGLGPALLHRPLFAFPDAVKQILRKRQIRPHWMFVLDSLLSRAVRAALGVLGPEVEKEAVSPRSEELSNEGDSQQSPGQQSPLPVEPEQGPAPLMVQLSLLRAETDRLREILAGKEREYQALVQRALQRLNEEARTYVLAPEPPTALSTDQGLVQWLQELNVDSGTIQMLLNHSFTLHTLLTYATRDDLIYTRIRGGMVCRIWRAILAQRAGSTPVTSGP
Dual specificity mitogen-activated protein kinase kinase 1 (Homo sapiens), sequence (Q02750 whole entry, the tested form may be a part): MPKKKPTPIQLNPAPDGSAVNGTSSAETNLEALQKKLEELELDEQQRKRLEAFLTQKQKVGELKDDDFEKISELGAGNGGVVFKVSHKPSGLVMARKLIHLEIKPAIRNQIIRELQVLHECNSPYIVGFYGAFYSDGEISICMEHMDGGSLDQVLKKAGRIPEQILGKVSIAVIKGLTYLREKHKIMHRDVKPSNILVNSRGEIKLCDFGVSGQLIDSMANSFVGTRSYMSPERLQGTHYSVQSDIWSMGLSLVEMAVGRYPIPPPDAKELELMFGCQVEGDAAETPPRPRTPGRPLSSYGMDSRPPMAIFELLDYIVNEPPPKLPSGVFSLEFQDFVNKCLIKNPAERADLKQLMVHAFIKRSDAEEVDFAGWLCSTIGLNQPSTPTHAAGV

SMILES	t1/2 [1] [min]	Activity [2] [%]	Activity [3] [%]	Activity [4] [%]	Activity [5] [%]	Activity [6] [%]	Activity [7] [%]	Activity [8] [%]	Activity [9] [%]	Activity [10] [%]	Activity [11] [%]	Activity [12] [%]	Activity [13] [%]	Activity [14] [%]	Activity [15] [%]	Activity [16] [%]	Activity [17] [%]	Activity [18] [%]	Activity [19] [%]	Activity [20] [%]	other results
CCC(=O)Nc1ccc(C(=O)Nc2ccc(Nc3ncc4c(n3)N(C)c3ccc(C)cc3C(=O)N4C)cc2)cc1	2.9	100	60	89	62	88	100	95	100	100	89	100	78	52	99	85	81	87	78	66	Activity [21]: 66%; Activity [22]: 73%; Activity [23]: 93%; Activity [24]: 100%; Activity [25]: 87%; Activity [26]: 93%
C=CC(=O)Nc1ccc(C(=O)Nc2ccc(Nc3ncc4c(n3)N(C)c3ccc(C)cc3C(=O)N4C)cc2)cc1	7.5	100	92	83	100	98	86	86	93	96	88	100	100	100	90	82	71	76	76	87	Activity [21]: 82%; Activity [22]: 88%; Activity [23]: 100%; Activity [24]: 96%; Activity [25]: 86%; Activity [26]: 88%
